Test results reported in ChEMBL document CHEMBL2086351, “Α-aryl-N-alkyl nitrones, as potential agents for stroke treatment: synthesis, theoretical calculations, antioxidant, anti-inflammatory, neuroprotective, and brain-blood barrier permeability properties” (J Med Chem, 2012).

How the values were obtained:
[1] = Neuroprotective activity in Sprague-Dawley rat primary cortical neurons assessed as reversal of oxygen-glucose deprivation-induced neuronal damage at 250 uM by treated 4 hrs after OGD challenge measured after 24 hrs by LDH release assay relative to control; format: functional, Cerebral cortex neuron
Summary of the method: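 Primary cortical neurons, cultured 6–8 days, underwent 4 h oxygen–glucose deprivation followed by 24 h reperfusion. Compounds (1–250 μM) were added at reperfusion. Necrotic death was read as LDH release, normalized to untreated reperfusion cells as 100%. Four independent experiments; mean ± SEM; one-way ANOVA with Holm–Sidak post test.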

[2] = test system: Radical scavenging activity; assay: Antioxidant activity assessed as DPPH radical scavenging activity at 0.5 mM after 2 hrs by spectrophotometric analysis; format: functional
Summary of the method: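 DPPH radical test, measuring initial absorbance and absorbance after reaction spectrophotometrically.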

[3] = Antioxidant activity against AAPH-induced lipid peroxidation assessed as induction time of inhibition at 0.1 mM; format: functional
[4] = Antioxidant activity assessed as superoxide anion radical scavenging activity at 0.1 mM after 10 mins by tetrazolium dye assay; format: functional
Summary of the method: (§1)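 Tested in vitro at 0.1 mM. The hydroxyl radical line measures competition with DMSO for hydroxyl radicals. Superoxide was generated at pH 7.4 and read as nitroblue tetrazolium reduction to formazan at 560 nm. LOX inhibition was measured by UV absorbance enzyme assay with plant lipoxygenase.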

[5] = Neuroprotective activity in Sprague-Dawley rat primary cortical neurons assessed as reversal of oxygen-glucose deprivation-induced neuronal damage at 1 uM by treated 4 hrs after OGD challenge measured after 24 hrs MTT assay relative to control; format: functional, cell-based; conditions: Cerebral cortex neuron
Summary of the method: (§2)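 Primary cerebral cortex neurons, cultured 6–8 days, underwent 4 h oxygen–glucose deprivation. Compounds (0.1 μM–10 mM range) were added at the start of a 24 h reperfusion. Viability was read by MTT with untreated control as 100%. Neuroprotection = % recovery from the reperfusion-only value (0%) to control (100%). Three to five independent experiments; mean ± SEM.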

[6] = Neuroprotective activity in Sprague-Dawley rat primary cortical neurons assessed as reversal of oxygen-glucose deprivation-induced neuronal damage at 250 uM by treated 4 hrs after OGD challenge measured after 24 hrs MTT assay relative to control; format: functional, cell-based; conditions: Cerebral cortex neuron; summary of the method: as §2
[7] = Antioxidant activity assessed as Fe3+/ascorbic acid-induced hydroxyl radical scavenging activity at 0.1 mM after 30 mins; format: functional; summary of the method: as §1
Mus musculus = assay: Neuroprotective activity in NMRI mouse assessed as protection against tert-butyl hydroperoxide-mediated lethality at 150 mg/kg, ip administered 30 mins before t-BHP challenge measured after 1 to 24 hrs; format: functional; conditions: route intraperitoneal
[8] = Neuroprotective activity in Sprague-Dawley rat primary cortical neurons assessed as reversal of oxygen-glucose deprivation-induced neuronal damage at 100 uM by treated 4 hrs after OGD challenge measured after 24 hrs MTT assay relative to control; format: functional, cell-based; conditions: Cerebral cortex neuron; summary of the method: as §2
[9] = Permeability of the compound at pH 7.4 by PAMPA; format: ADME; conditions: read-out: permeability
Summary of the method: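 PAMPA-BBB method of Di et al. (passive blood–brain barrier permeation). Effective permeability is reported as Pe in 10−6 cm s−1.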

[10] = molecular target: Lipoxygenase (Glycine max) (UniProt Q39829); assay: Inhibition of soybean lipoxygenase assessed as conversion of sodium linoleate to 13-hydroperoxylinoleic acid at 0.1 mM by competitive inhibition assay; summary of the method: as §1

Structure (SMILES): CC(C)(C)/[N+]([O-])=C/c1cccc(C(F)(F)F)c1
- Activity [1]: 70.08%
- Activity [2]: 0.9%
- TIME [3]: 0 h
- Activity [4]: 29%
- Activity [5]: 71.2%
- Activity [6]: 81.2%
- Activity [7]: 60%
- Activity (Mus musculus): 12%
- Activity [8]: 101%
- Papp [9]: 27 ×10⁻⁶ cm/s
- inhibition [10]: 65%
